Test results as given in ChEMBL document CHEMBL1135248, “Synthesis and evaluation of pseudopeptide analogues of a specific CXCR4 inhibitor, T140: the insertion of an (E)-alkene dipeptide isostere into the betaII'-turn moiety” (Bioorg Med Chem Lett, 2002).
pIC50: −log10 of the molar value.

Experiments:
[1] = molecular target: T1, C-X-C chemokine receptor type 4 (Homo sapiens, UniProt P61073); assay: (§1) Inhibitory activity based on the inhibition of [Ca2+] mobilization induced by human SDF-1alpha stimulation through C-X-C chemokine receptor type 4
Outline: (§2)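 CHO cells transfected with CXCR4 were loaded with Fura-2-AM for 1–2 h and then pretreated with analogue. Recombinant human SDF-1α was added 3 min later. [Ca2+]i rise was measured spectrofluorometrically by a modified Fura-2 method, and IC50 was derived from inhibition of mobilization. Values are the mean of two experiments.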

[2] = molecular target: T1, C-X-C chemokine receptor type 4; assay: as §1; outline: as §2; remark: listed apart in the source

T1 sequence (P61073 whole entry): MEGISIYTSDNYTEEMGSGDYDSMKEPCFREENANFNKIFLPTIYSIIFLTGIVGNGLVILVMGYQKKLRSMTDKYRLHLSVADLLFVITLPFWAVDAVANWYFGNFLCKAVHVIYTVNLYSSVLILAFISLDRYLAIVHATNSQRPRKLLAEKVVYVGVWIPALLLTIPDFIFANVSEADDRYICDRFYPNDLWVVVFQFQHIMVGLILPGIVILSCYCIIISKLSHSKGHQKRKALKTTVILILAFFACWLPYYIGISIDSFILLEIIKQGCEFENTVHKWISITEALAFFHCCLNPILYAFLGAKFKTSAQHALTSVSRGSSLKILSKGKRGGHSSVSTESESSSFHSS

pIC50 [1]: 7.57
pIC50 [2]: 7.52
Structure (SMILES): C[C@H]1/C=C\[C@@H](CCCCN)NC(=O)[C@H](CCCCN)NC(=O)[C@H](CCCNC(=N)N)NC(=O)[C@H](Cc2ccc(O)cc2)NC(=O)[C@@H](NC(=O)[C@H](Cc2c[nH]c3ccccc23)NC(=O)[C@H](CCCNC(=N)N)NC(=O)[C@@H](N)CCCN=C(N)N)CSSC[C@@H](C(=O)N[C@@H](CCCNC(=N)N)C(=O)O)NC(=O)[C@H](CCCNC(N)=O)NC(=O)[C@H](CCCNC(=N)N)NC(=O)[C@H](Cc2ccc(O)cc2)NC1=O
